Lipid droplet = modulators of hepatic lipid droplet formation | AML12 mouse hepatocytes, oleate lipid droplets, BODIPY imaging | inhibition, % at 6.5 µM | actives 0.4% (n = 240,000) | AID 1656;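 active = lipid droplet intensity inhibited by at least 50%, with more than 500 cells counted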
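Assay system: AML12 hepatocytes (mouse); Probe or stimulus: oleic acid at 100 µM to induce lipid droplet formation; Dosing: compound at 6.5 µM only; Schedule: compound with oleate, overnight; Detection: fluorescence imaging, 20x objective, two fields per well; Measure: % inhibition of lipid droplet signal.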
CHT inh = human CHT choline transport inhibition; Q9GZV3; CHT-expressing cells, membrane potential dye, choline response; stronger effect = lower value; B-score at 10 µM; actives 0.86% (n = 310,000); AID 488975;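 active = B-score over 3 SD under the library average, and starting fluorescence ratio not unusually high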;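 also: choline stimulus applied at its EC90 after an EC20 pre-addition; B-score computed on integrated fluorescence ratio after choline addition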
HSF-1 act = increases HSF-1 driven luciferase reporter signal; NIH3T3-HGL HSF-1 luciferase reporter, MG132, 8 h; 100% = twice DMSO control signal; activation, % at 9 µM; actives 1.7% (n = 300,000);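 active = mean replicate activation of at least 50% with a set share of replicates each reaching 50%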;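 also: 0% = median of the neutral control wells and 100% = twice that signal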
PHOSPHO1 inh = blocks human PHOSPHO1 phosphatase activity | Q8TCT1 | recombinant PHOSPHO1, absorbance phosphatase assay | inhibition, % at 13.3 µM | actives 1.1% (n = 290,000); in the data active = inhibition above about 60%
Target sequence (Q8TCT1 whole entry, looked up): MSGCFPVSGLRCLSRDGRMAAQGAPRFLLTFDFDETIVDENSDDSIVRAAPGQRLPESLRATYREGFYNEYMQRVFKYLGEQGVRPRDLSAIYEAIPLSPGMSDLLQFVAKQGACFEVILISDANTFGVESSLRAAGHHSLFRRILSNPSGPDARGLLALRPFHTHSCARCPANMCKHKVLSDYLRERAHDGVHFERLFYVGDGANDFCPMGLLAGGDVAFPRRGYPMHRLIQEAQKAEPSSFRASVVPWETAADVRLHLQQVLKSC
CHT allo act = human CHT allosteric activation. CHT-expressing cells, membrane potential dye, choline EC20; stronger effect = higher value; LV-AA mutant CHT in HEK293 cells. Q9GZV3. AID 488977. actives 0.49% (n = 310,000). B-score at 10 µM;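 active = initial fluorescence not abnormally high and integrated response B-score, plate-corrected, over 3 SD above library mean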
HSF1 inh = HSF1 inhibition. NIH3T3-HGL HSE-luciferase, MG132-induced, luminescence 8 h; stronger effect = lower value. activity change, negative = inhibition, % at 7.5 µM (by protocol). actives 0.77% (n = 300,000). AID 2098;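 active = more than half of replicate wells show activity change below -50%, luminescence cut by over half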;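 also: luciferase reports HSF-1 transcriptional activity via heat shock element; 0% = median of DMSO wells and -100% = zero luminescence signal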
CHT act confirm = human CHT activation, confirmatory screen. AID 504833. actives 91% (n = 2,500). activation, % at 10 µM. shares compounds with CHT allo act. CHT-expressing cells, membrane potential dye fluorescence (FDSS); % of choline EC20–EC90 response window; HEK293 expressing CHT LV-AA mutant; choline added at its EC20;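 active = primary screen active, with duplicate mean activation above negative control mean plus 3 SD, cut at about 11% in these data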
HEK293 MP dye = activity in parental HEK293 cells lacking CHT | actives 62% (n = 2,500) | membrane potential dye fluorescence (FDSS); measured after EC20 choline addition | ratio readout change at 10 µM, hits read low | AID 623908 | shares compounds with CHT allo act;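 active = duplicate-averaged ratio beyond 3 SD from buffer wells, up or down, though filed actives are nearly all decreases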
Starred values were filed as active, the others as inactive; i = inactive; nt = no result shown. Sampled rows, rich in hits. Any-hit rate of the full collection: about 4.9%.

SMILES	Lipid droplet	CHT inh	HSF-1 act	PHOSPHO1 inh	CHT allo act	HSF1 inh	CHT act confirm	HEK293 MP dye
CCOC(=O)c1ncccc1NC(=O)CC(=O)Nc1cccnc1C(=O)OCC	nt	i	-1	nt	i	-4	32*	-36*
O=C(NNc1ccc(Cl)cc1)C1CCC1	-2	i	7	-15	i	3	14*	i
CCCc1nc2c(C)ccc(C)c2c(N)c1CC	-14	i	-4	-8	i	2	55*	-52*
CCCCOc1ccc(-c2ncc(C(=O)O)c(C)n2)cc1	nt	i	-30	14	i	-15	nt	nt
FC(F)Sc1ccc(-n2c(-c3ccc(Cl)cc3)c[n+]3c2CCC3)cc1	0	i	-6	53	6.3*	0	30*	-35*
CC1CCCCN1CCNC(=O)c1cc2c(=O)n(C)c3ccccc3c2n1C (configuration not stated)	nt	i	-4	15	i	3	30*	-21*
CCOC(=O)c1sc(NC(=O)CSc2nnc(C(C)C)n2CC)nc1C	nt	i	-1	6	i	-1	nt	nt
Cc1ccc(C)c(-c2[nH]ncc2CN2CCCC(CO)(Cc3ccccc3C)C2)c1 (configuration not stated)	-31	i	-3	44	6.4*	-4	17*	i
CC(C)N(C(=O)COC(=O)[C@@H]1CC(O)CN1S(=O)(=O)c1ccccc1[N+](=O)[O-])C(C)C (some centres not stated)	24	i	-11	-1	i	-6	nt	nt
C=C(C)[C@@H]1CC[C@]2(C(=O)O)CC[C@]3(C)[C@H](CC[C@@H]4[C@@]5(C)CC[C@H](O)C(C)(C)[C@@H]5CC[C@]43C)[C@@H]12	2	i	-15	35	i	2	nt	nt
CC(C)Cn1c(/C=C/c2ccccc2)nc2ccccc21	23	i	89*	-6	i	53	23*	i
Cc1ccc(-c2cn(-c3ccc(OC(F)F)cc3)c3[n+]2CCCCC3)cc1	3	i	8	42	i	-2	57*	i
O=C1c2ccccc2N2C(=O)c3ccccc3C2N1Cc1ccccc1 (configuration not stated)	-15	i	-3	43	i	-2	26*	i
Nc1nn(S(=O)(=O)c2ccccc2)cc1-c1cccc([N+](=O)[O-])c1	-17	i	-2	5	i	12	nt	nt
COc1ccc(NC(=O)CCN2C(=O)C3CC=C(Cl)CC3C2=O)cc1 (configuration not stated)	17	i	30	-8	i	-4	nt	nt
Cc1cc(=O)n2c3ccccc3n(CC(O)CN3CCCC3)c2c1C#N (configuration not stated)	nt	i	-12	62*	6.9*	5	52*	-46*
Cc1ccc(-n2c(CNc3ccc(F)cc3)nnc2SCC(=O)O)cc1	3	i	-17	12	i	-2	nt	nt
COc1ccccc1NC(=O)CC(c1ccc(F)cc1)c1ccco1 (configuration not stated)	2	i	nt	4	i	nt	24*	i
Cc1ccc(N2C(=O)N(CC(=O)Nc3cc(Cl)ccc3C)C(=O)C2C)cc1 (configuration not stated)	nt	i	2	nt	i	-1	nt	nt
CCc1ccc(NC2=CC(=O)CC(C)(C)C2)cc1	7	i	-9	42	i	6	nt	nt
O=C(N[C@@H]1CCC(=O)N(CC[C@H](Oc2ccccc2)c2ccccc2)CC1)OCc1ccccc1	nt	i	20	21	i	13	25*	i
CC1(C)CC(=O)CC(C)(C)N1OC(=O)c1ccncc1	10	i	-7	-3	i	-1	nt	nt
CCOC(=O)C1(CC2CCCCO2)CCN(Cc2cc(F)ccc2-n2cccn2)CC1 (configuration not stated)	-5	i	-7	-17	9.4*	-5	49*	i
Cc1ccn2cc(-c3cccc([N+](=O)[O-])c3)nc2c1	3	i	nt	51	i	nt	39*	-46*
